Source: PubChem BioAssay
Sampled rows, rich in hits. Any-hit rate of the full collection: about 3%.
PLC-gamma1 inh = blocks human PLC-gamma1 enzyme activity; P19174; purified PLC-gamma1, fluorogenic substrate, fluorescence; inhibition, % at 12.2 µM; actives 0.84% (n = 370,000); AID 720700; in the data active means inhibition above about 9.5%
PLC-beta3 inh = inhibitors of human phospholipase C beta3. Purified PLC-beta3, fluorogenic substrate, fluorescence. inhibition, % at 12.2 µM. actives 0.18% (n = 370,000). AID 720704. Q01970; in the data active means inhibition above about 11%;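 further: 0% = median of compound wells on plate and 100% = full blocker control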
DDE Tn7 FP inh = inhibitors of Tn7 peptide binding to human fibrin DD(E). AID 720508. inhibition, % at 8.3 µM. FP displacement of FITC-Tn7 peptide from fibrin DD(E); 0% = median of compound wells per plate. actives 0.13% (n = 370,000);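 active means inhibition above the mean of compounds falling within the control limits plus 3 SD of them, cut at about 14% in these data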;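 further: 0% = plate median of compound wells and 100% = 10 µM Aha-Tn7 peptide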
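Assay system: Fibrin-DD(E) protein isolated from polymerized human fibrin clots; read-out basis: percent inhibition; medium: Tris/NaCl/CaCl2 buffer, pH 7.8; signal: FP measurement; incubation: 10 min plus 3 h, room temperature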
proKLK7 act = activates the human kallikrein-7 zymogen | AID 652039 | actives 0.9% (n = 370,000) | activation, % at 7 µM | purified proKLK7, EDANS-DABCYL substrate fluorescence; 100% is mature enzyme control, 0% vehicle;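 active means activation above the mean of all tested compounds plus 3 SD, computed per campaign excluding outliers beyond control limits, cut at about 13% in these data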
Target sequence (P49862 whole entry, looked up): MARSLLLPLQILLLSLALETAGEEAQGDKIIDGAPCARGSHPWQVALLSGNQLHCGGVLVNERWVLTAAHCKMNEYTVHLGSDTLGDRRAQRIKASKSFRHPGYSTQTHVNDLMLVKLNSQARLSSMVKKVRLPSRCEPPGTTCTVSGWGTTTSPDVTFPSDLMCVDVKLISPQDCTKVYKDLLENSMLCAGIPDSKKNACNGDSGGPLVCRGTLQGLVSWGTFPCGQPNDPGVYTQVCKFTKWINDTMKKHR
NRP1-CendR mod = modulators of CendR peptide binding to human neuropilin-1; AID 602438; actives 0.85% (n = 360,000); inhibition, % at 25 µM; O14786; FAM-RPARPAR peptide binding to NRP-1, fluorescence polarization;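 active means inhibition or corrected inhibition above about 18%, plus a signal ratio from 0.5 to 1.5, limit read from the data, passing the limit was not always enough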
DDE Tn6 FP inh = inhibitors of Tn6 peptide binding to human fibrin DD(E). P02675. Fibrin DD(E) TRITC-Tn6 fluorescence polarization displacement. inhibition, % at 8.3 µM. actives 0.21% (n = 370,000);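 active means inhibition above a per-campaign cutoff: mean of compounds within control limits plus 3 SD, cut at about 15% in these data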;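 further: 0% = median of all compound wells on the plate and 100% = blocking peptide control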
KLK7 act conf = proKLK7 activation, confirmation | shares compounds with proKLK7 act | purified proKLK7, EDANS-DABCYL substrate fluorescence; scaled: vehicle 0, mature enzyme 100 | activation, % at 7 µM | actives 68% (n = 3,200) | AID 686949;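 active means activation, as change over the incubation, above the mean of all tested compounds plus 3 SD, cut at about 13% in these data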
EDANS-DABCYL int = optically interferes with EDANS-DABCYL signal, flagging KLK7 hits; shares compounds with proKLK7 act; EDANS-DABCYL substrate fluorescence interference, no enzyme, 4 h; solvent 0%, active enzyme control 100%; activation, % at 7 µM; actives 80% (n = 3,200); AID 686952;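 active means activation above the all-compound mean plus 3 SD, ignoring values outside control-based bounds, cut at about 4.8% in these data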;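 further: value is the 4 h activation minus the activation read at time zero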
EDANS interf = counter-screen for kallikrein-7 activators: EDANS-DABCYL interference, dose response; EC50, µM; actives 20% (n = 250); EDANS-DABCYL peptide fluorescence interference, no enzyme; AID 720493; shares compounds with proKLK7 act;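 active means compounds that raise the fluorescence signal in this interference counterscreen, with EC50 at or below 10 µM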;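 further: intact quenched peptide substrate alone read at 355 nm excitation and 520 nm emission; signal is fluorescence gain from T0 to T4 after four hours at room temperature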
Starred values were filed as active, the others as inactive; i = inactive; . = not tested or not shown.

SMILES	PLC-gamma1 inh	PLC-beta3 inh	DDE Tn7 FP inh	proKLK7 act	NRP1-CendR mod	DDE Tn6 FP inh	KLK7 act conf	EDANS-DABCYL int	others
CC(=O)/C=C(\C)Nc1ccc(-c2cnc(-c3ccccc3)o2)cc1	i	i	2	57*	-4	7	63*	64*
Cc1coc2c(C)c3oc(=O)c(CCC(=O)N[C@@H](C)C(=O)N[C@@H](Cc4ccccc4)C(=O)O)c(C)c3cc12	-261	-363	3	23*	-33	6	41*	37*
COC(=O)c1cc(S(=O)(=O)N2CCCN(C(C)=O)CC2)cn1C	-1	4	-6	0	.	-4	.	.
Cc1ccc(CN2CCCCC(NC(=O)Nc3ccccc3)C2=O)cc1 (configuration not stated)	0	0	12	1	.	-3	.	.
CCOC(=O)C(=O)Cc1nc2ccccc2s1	-38	-62	-5	13*	-33	-6	4	5.3*
CCCN(CC1CC1)C(=O)CSc1nnc(-c2ccncc2)n1-c1ccc(OC)cc1	2	1	-6	1	.	6	.	.
COc1ccc(CCNC(=O)Nc2nc(C(N)CCc3ccccc3)cs2)cc1OC (configuration not stated)	3	3	0	0	-5	2	.	.
COC(=O)c1ccccc1S(=O)(=O)NC(=O)[C@H]1O[C@@H](n2ccc(=O)[nH]c2=O)[C@H](O)[C@@H]1O	3	6	-5	0	.	-1	.	.
CC(C)C(=O)OCCCN1CCC2(CCC(c3ccccc3)CC2)C1=O (configuration not stated)	-1	-1	7	0	.	7	.	.
CCCC1CCC2(CC1)CCC2OC(=S)Nc1ccccc1Br (configuration not stated)	3	2	2	.	.	-5	.	.
CN(Cc1cnc2nc(N)nc(N)c2n1)c1ccc(C(=O)NC(CCC(=O)O)C(=O)O)c2ccccc12 (configuration not stated)	-432	i	-5	19*	-24	-5	2	3
COc1ccc2nc(N3CCC(O)CC3)c(C#N)cc2c1	i	i	-3	16*	-5	-1	61*	72*
CCOc1ccccc1/C=C/c1nc2ccccc2[nH]c1=O	i	i	-3	13*	6	4	1	-1
O=C1c2ccccc2NC(c2ccc(-c3cccs3)o2)N1O (configuration not stated)	-423	i	6	19*	2	-4	6	7.4*
CC1(C)CC(=O)c2cc(OCC(=O)NCCCN3CCN(c4ccc(F)cc4)CC3)ccc2O1	-282	-404	-1	17*	-6	3	4	2
CN1CCN(c2ccc3c(c2)Oc2ccccc2CN(Cc2cn(Cc4ccc(F)cc4)nn2)S3(=O)=O)CC1	0	-4	-9	0	.	1	.	.
Cc1cc(=O)oc2cc(NC(=O)c3ccccc3Cl)ccc12	-184	-287	1	13*	7	-1	12	12*
O=C(CSc1nnc(-c2ccncc2)n1-c1ccccc1)Nc1cccc2ccccc12	1	4	-6	0	.	-1	.	.
CCN1CCN(c2cc(C)c3cc(NC(=S)N4CC(C)CC(C)C4)ccc3n2)CC1 (configuration not stated)	-176	-270	-4	14*	-1	7	2	4
CN(C)S(=O)(=O)c1ccc(-c2cn3ccccc3n2)cc1	-485	i	7	30*	-6	2	22*	31*
COc1ccc(-c2cc3nc[nH]c(=O)c3s2)cc1	-152	-199	-6	41*	5	-9	-6	15*
O=C(c1ccccc1C(F)(F)F)N1CCC(Oc2cccnc2)CC1	-1	-1	-4	0	.	-7	.	.
Cc1cc(=O)oc2cc(OC(=O)CCCCCN3C(=O)c4ccccc4C3=O)ccc12	-289	-338	5	63*	-3	0	405*	336*
